In brackets after ≈: the same amount, converted by molar mass.
Key:
Bacterial 70S ribosome = experiment: Inhibition of Mycobacterium smegmatis wild type ribosomes assessed as inhibition of translation activity using Firefly luciferase mRNA reporter based luminescence analysis; type: subcellular, Mycolicibacterium smegmatis
In short: (§1)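 Cell-free ribosomal translation inhibition with IC50 reported in μM. Values were determined in duplicate or more, except for a few compounds in the mitochondrial hybrid assays, where limited material allowed fewer runs.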

[1] = Inhibition of human mitochondrial ribosome Mit 13 hybridized with Mycobacterium smegmatis ribosome assessed as inhibition of translation activity using Firefly luciferase mRNA reporter based luminescence analysis
In short: (§2)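 Cell-free ribosomal translation assay. IC50 reported in μM ± STD, determined in duplicate or more, with fewer replicates for a few compounds where material was limited.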

[2] = Inhibition of human mitochondrial ribosome Mit 13 A1555G mutant hybridized with Mycobacterium smegmatis ribosome assessed as inhibition of translation activity using Firefly luciferase mRNA reporter based luminescence analysis; in short: as §1
[3] = Inhibition of human cytoplasmic ribosome Cyt 14 hybridized with Mycobacterium smegmatis ribosome assessed as inhibition of translation activity using Firefly luciferase mRNA reporter based luminescence analysis; in short: as §2
[4] = Selectivity ratio of IC50 for inhibition of human mitochondrial ribosome Mit 13 hybridized with Mycobacterium smegmatis ribosome to IC50 for inhibition of Mycobacterium smegmatis wild type ribosomes
[5] = Selectivity ratio of IC50 for inhibition of human mitochondrial ribosome Mit 13 A1555G mutant hybridized with Mycobacterium smegmatis ribosomes to IC50 for inhibition of Mycobacterium smegmatis wild type ribosomes
[6] = Selectivity ratio of IC50 for inhibition of human cytoplasmic ribosome Cyt 14 hybridized with Mycobacterium smegmatis ribosomes to IC50 for inhibition of Mycobacterium smegmatis wild type ribosomes
Staphylococcus aureus = experiment: Antibacterial activity against methicillin-resistant Staphylococcus aureus AG038; type: functional
Escherichia coli = experiment: Antibacterial activity against Escherichia coli AG001; type: functional
Acinetobacter baumannii = experiment: Antibacterial activity against Acinetobacter baumannii AG225; type: functional
Klebsiella pneumoniae = experiment: Antibacterial activity against Klebsiella pneumoniae AG215; type: functional
Enterobacter cloacae = experiment: Antibacterial activity against Enterobacter cloacae AG290; type: functional
Pseudomonas aeruginosa = experiment: Antibacterial activity against Pseudomonas aeruginosa AG031; type: functional

| Structure (SMILES) | IC50 (Bacterial 70S ribosome) [µM] | IC50 [1] [µM] | IC50 [2] [µM] | IC50 [3] [µM] | Ratio IC50 [4] | Ratio IC50 [5] | Ratio IC50 [6] | MIC (Staphylococcus aureus) [µg/mL] | MIC (Escherichia coli) [µg/mL] | MIC (Acinetobacter baumannii) [µg/mL] | MIC (Klebsiella pneumoniae) [µg/mL] | MIC (Enterobacter cloacae) [µg/mL] | MIC (Pseudomonas aeruginosa) [µg/mL] |
| --- | --- | --- | --- | --- | --- | --- | --- | --- | --- | --- | --- | --- | --- |
| NC[C@@H]1O[C@H](O[C@H]2[C@@H](O)[C@H](O[C@@H]3[C@@H](O)[C@H](N)C[C@H](N)[C@H]3O[C@H]3O[C@H]4[C@@H](OCC[C@H]4O)[C@H](O)[C@H]3N)O[C@@H]2CO)[C@H](N)[C@@H](O)[C@@H]1O | 3.3 | 554 | 602 | 557 | 168 | 182 | 169 | 32 (≈ 49.9 µM) | 128 (≈ 199 µM) | 64 (≈ 99.7 µM) | 64 (≈ 99.7 µM) | 64 (≈ 99.7 µM) | > 128 |
| NC[C@@H]1O[C@H](O[C@H]2[C@@H](O)[C@H](O[C@@H]3[C@@H](O)[C@H](N)C[C@H](N)[C@H]3O[C@H]3O[C@H]4[C@@H](OC[C@H]4O)[C@H](O)[C@H]3N)O[C@@H]2CO)[C@H](N)[C@@H](O)[C@@H]1O | 0.2 | 131 | 117 | 276 | 655 | 585 | 1380 | 8 (≈ 12.7 µM) | 16 (≈ 25.5 µM) | 8 (≈ 12.7 µM) | 4 (≈ 6.37 µM) | 8 (≈ 12.7 µM) | > 64 |
| C[C@@H]1C[C@@H](O)[C@H]2O[C@H](O[C@H]3[C@H](O[C@@H]4O[C@H](CO)[C@@H](O[C@H]5O[C@@H](CN)[C@@H](O)[C@H](O)[C@H]5N)[C@H]4O)[C@@H](O)[C@H](N)C[C@@H]3N)[C@H](N)[C@@H](O)[C@@H]2O1 | 0.89 | 372 | 327 | 266 | 418 | 367 | 299 | 32 (≈ 48.8 µM) | 32 (≈ 48.8 µM) | 32 (≈ 48.8 µM) | 16 (≈ 24.4 µM) | 32 (≈ 48.8 µM) | > 128 |
| NC[C@@H]1O[C@H](O[C@H]2[C@@H](O)[C@H](O[C@@H]3[C@@H](O)[C@H](N)C[C@H](N)[C@H]3O[C@H]3O[C@H]4[C@@H](OC[C@@H]4O)[C@H](O)[C@H]3N)O[C@@H]2CO)[C@H](N)[C@@H](O)[C@@H]1O | 0.13 | 151 | – | 40 | 943 | – | 250 | 16 (≈ 25.5 µM) | 32 (≈ 51 µM) | 32 (≈ 51 µM) | 16 (≈ 25.5 µM) | 32 (≈ 51 µM) | > 128 |
| NC[C@@H]1O[C@H](O[C@H]2[C@@H](O)[C@H](O[C@@H]3[C@@H](O)[C@H](N)C[C@H](N)[C@H]3O[C@H]3O[C@H]4[C@@H](OCC[C@@H]4O)[C@H](O)[C@H]3N)O[C@@H]2CO)[C@H](N)[C@@H](O)[C@@H]1O | 0.12 | 231 | 132 | 120 | 1920 | 1100 | 1000 | 2 (≈ 3.12 µM) | 8 (≈ 12.5 µM) | 8 (≈ 12.5 µM) | 4 (≈ 6.23 µM) | 4 (≈ 6.23 µM) | > 128 |
| NC[C@@H]1O[C@H](O[C@H]2[C@@H](O)[C@H](O[C@@H]3[C@@H](O)[C@H](N)C[C@H](N)[C@H]3O[C@H]3O[C@H](CO)[C@@H](O)[C@H](O)[C@H]3N)O[C@@H]2CO)[C@H](N)[C@@H](O)[C@@H]1O [PAROMOMYCIN] | 0.033 | 131 | 12 | 37 | 3970 | 364 | 1120 | 2 (≈ 3.25 µM) | 2 (≈ 3.25 µM) | 2 (≈ 3.25 µM) | 1 (≈ 1.62 µM) | 2 (≈ 3.25 µM) | > 128 |
| C[C@@H]1C[C@H](O)[C@H]2O[C@H](O[C@H]3[C@H](O[C@@H]4O[C@H](CO)[C@@H](O[C@H]5O[C@@H](CN)[C@@H](O)[C@H](O)[C@H]5N)[C@H]4O)[C@@H](O)[C@H](N)C[C@@H]3N)[C@H](N)[C@@H](O)[C@@H]2O1 | 0.063 | 250 | 20 | 34 | 3970 | 317 | 540 | 4 (≈ 6.1 µM) | 4 (≈ 6.1 µM) | 4 (≈ 6.1 µM) | 2 (≈ 3.05 µM) | 2 (≈ 3.05 µM) | 32 (≈ 48.8 µM) |
| NC[C@@H]1O[C@H](O[C@H]2[C@@H](O)[C@H](O[C@@H]3[C@@H](O)[C@H](N)C[C@H](N)[C@H]3O[C@H]3O[C@H]4[C@@H](OCCC[C@@H]4O)[C@H](O)[C@H]3N)O[C@@H]2CO)[C@H](N)[C@@H](O)[C@@H]1O | 0.071 | 243 | 42 | 56 | 3420 | 592 | 789 | 2 (≈ 3.05 µM) | 4 (≈ 6.1 µM) | 4 (≈ 6.1 µM) | 2 (≈ 3.05 µM) | 2 (≈ 3.05 µM) | 64 (≈ 97.6 µM) |
| NC[C@@H]1O[C@H](O[C@H]2[C@@H](O)[C@H](O[C@@H]3[C@@H](O)[C@H](N)C[C@H](N)[C@H]3O[C@H]3O[C@H]4[C@@H](OCCC[C@H]4O)[C@H](O)[C@H]3N)O[C@@H]2CO)[C@H](N)[C@@H](O)[C@@H]1O | 1.5 | 514 | 545 | – | 342 | 363 | – | 32 (≈ 48.8 µM) | 64 (≈ 97.6 µM) | 32 (≈ 48.8 µM) | 32 (≈ 48.8 µM) | 32 (≈ 48.8 µM) | > 128 |

Reference: ChEMBL document CHEMBL5136970, “Influence of ring size in conformationally restricted ring I analogs of paromomycin on antiribosomal and antibacterial activity” (RSC Med Chem, 2021)
